Measured values reported in publication PMC5270551 (Biochemistry, 2015).
Where two headings read alike, the source gives them in different places. Where a SMILES comes first, the peptide text is derived from it. Bridges are numbered along the chain shown (N, C = ends).

Key:
E. coli ATCC 25922 [1] = format: cell-based, Escherichia coli; conditions: for log-reduction in CFU/mL: 4 μM peptide
E. coli ATCC 25922 [2] = experiment: Morphology imaging by phase-contrast microscopy and SEM; format: cell-based, Escherichia coli; conditions: for cells elongated (length 5 μm or greater) / cells exhibiting blebs: 1 × 10^8 CFU/mL, mid-log, 1 h 37 °C
[3] = test system: Acinetobacter baumannii 17978; format: cell-based
[4] = test system: Pseudomonas aeruginosa PAO1; format: cell-based
[5] = test system: Klebsiella pneumoniae 13883; experiment: Morphology imaging of Gram-negative bacteria; format: cell-based; conditions: 20 μM peptide, 1 × 10^8 CFU/mL, mid-log, 1 h 37 °C
Procedure, shortened: (§1)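 Mid-log bacteria at 1 × 10^8 CFU/mL were exposed to test peptide (20 μM; 40 μM for P. aeruginosa) for 1 h at 37 °C in 10 mM sodium phosphate buffer, pH 7.4, with 1% v/v TSB, then imaged by microscopy for morphology.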

E. coli CFT073 = experiment: Morphology imaging of Gram-negative bacteria; format: cell-based, Escherichia coli; conditions: 20 μM HD5ox, 1 × 10^8 CFU/mL, mid-log, 1 h 37 °C; R-HD5ox Figure S19
Procedure, shortened: as §1

E. coli K-12 = experiment: Morphology imaging of Gram-negative bacteria; format: cell-based, Escherichia coli; conditions: 20 μM peptide, 1 × 10^8 CFU/mL, mid-log, 1 h 37 °C
Procedure, shortened: as §1

E. coli cyto-GFP = format: cell-based, Escherichia coli
Procedure, shortened: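 An E. coli strain carrying cytoplasmic GFP, in mid-log or stationary phase, was exposed to test peptide across 0–80 μM. Cell length and mean GFP fluorescence intensity (arbitrary units) were taken from fluorescence images, and untreated and treated means were compared by Student's t-test.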

[6] = cited from earlier work

Q: What does the source list for CC[C@H](C)[C@@H]1NC(=O)[C@H](CCC(=O)O)NC(=O)[C@@H]2CSSC[C@@H]3NC(=O)[C@H](Cc4ccc(O)cc4)NC(=O)[C@@H](NC(=O)[C@@H](NC(=O)[C@H](C)N)[C@@H](C)O)CSSC[C@@H](C(=O)N[C@@H](CCCNC(=N)N)C(=O)O)NC(=O)[C@H](CSSC[C@H](NC(=O)[C@H](CCCNC(=N)N)NC(=O)CNC(=O)[C@H]([C@@H](C)O)NC(=O)[C@H](CCCNC(=N)N)NC3=O)C(=O)N[C@@H](C)C(=O)N[C@@H]([C@@H](C)O)C(=O)N[C@@H](CCCNC(=N)N)C(=O)N[C@@H](CCC(=O)O)C(=O)N[C@@H](CO)C(=O)N[C@@H](CC(C)C)C(=O)N[C@@H](CO)C(=O)NCC(=O)N[C@@H](C(C)C)C(=O)N2)NC(=O)[C@H](CC(C)C)NC(=O)[C@H](CCCNC(=N)N)NC(=O)[C@H](Cc2ccc(O)cc2)NC(=O)[C@H](CC(C)C)NC(=O)[C@H](CCCNC(=N)N)NC(=O)CNC(=O)[C@H](CO)NC1=O [HD5ox] (H-ATCYCRTGRCATRESLSGVCEISGRLYRLCCR-OH; disulfide 3-31, 5-20, 10-30 (inferred); N-terminus and C-terminus assumed)?
A: log-reduction in CFU/mL (E. coli ATCC 25922 [1]; mid-log phase E. coli): ~ 4 fold log-reduction in CFU/mL; log-reduction in CFU/mL (E. coli ATCC 25922 [1]; stationary phase E. coli): ~ 2 fold log-reduction in CFU/mL; log reduction in CFU/mL (E. coli ATCC 25922 [1]; 40 μM peptide, modified AMA conditions, 1 × 10^8 CFU/mL): ≈ 2 fold log reduction in CFU/mL; antibacterial activity in presence of Zn(II) (E. coli ATCC 25922 [1]; 2:1 Zn(II):HD5ox molar ratio): loss of antibacterial activity; HD5ox activity in presence of divalent cations (E. coli ATCC 25922 [1]; Ca(II), Mg(II) and Zn(II) added): blocked HD5ox activity; lethal dose for 99.99% killing, LD99.99 (E. coli ATCC 25922 [1]; E. coli ATCC 25922, 1 × 10^6 CFU/mL, n = 3 (Figure 9C)): 8 µM; cells elongated (length 5 μm or greater) (E. coli ATCC 25922 [2]; 20 μM peptide, n = 212 cells): 2%; cells exhibiting blebs (E. coli ATCC 25922 [2]; 20 μM peptide, n = 212 cells): ~ 17%; bacterial morphology with NaCl (E. coli ATCC 25922 [2]; 40 μM peptide co-treated with 200 mM NaCl): smooth morphology similar to that of the untreated control; bacterial morphology (phase-contrast) (E. coli ATCC 25922 [2]; 2 and 4 μM peptide, mid-log phase, 1 × 10^6 CFU/mL, standard AMA conditions): formation of large bulges; cells elongated (length 5 μm or greater) (E. coli ATCC 25922 [2]; ≥40 μM peptide, n = 203 cells): ≥ 4%; cells exhibiting blebs (E. coli ATCC 25922 [2]; ≥40 μM peptide, n = 203 cells): ~ 30%; bacterial morphology ([3]; 20 μM peptide, 1 × 10^8 CFU/mL, mid-log, 1 h 37 °C): bleb formation, elongation, and clumping; HD5ox concentration at which blebs were displayed ([3]; 17978, 1 h): 10 µM; bacterial morphology ([4]; 40 μM peptide, 1 × 10^8 CFU/mL, mid-log, 1 h 37 °C): bleb formation, elongation, and clumping; HD5ox concentration at which blebs were observed (only at this concentration) ([4]; PAO1, 1 h): 40 µM; bacterial morphology [5]: bleb formation, elongation, and clumping; bacterial morphology (E. coli CFT073): bleb formation, elongation, and clumping; bacterial morphology (E. coli K-12): bleb formation, elongation, and clumping; mean cell length after treatment (E. coli cyto-GFP; mid-log phase, increasing HD5ox (0–80 μM), from 2.8 ± 0.8 μm without peptide): 3.4 ± 1.0 μm; mean GFP fluorescence intensity after treatment (E. coli cyto-GFP; mid-log phase, increasing HD5ox (0–80 μM), from 155 ± 48 units without peptide): 93 ± 47 units; mean cell length after treatment (E. coli cyto-GFP; stationary phase, from 3.0 ± 0.8 μm without peptide): 2.9 ± 0.7 μm; mean GFP fluorescence intensity after treatment (E. coli cyto-GFP; stationary phase, from 112 ± 38 units without peptide): 139 ± 53 units; oligomeric form at neutral pH [6]: tetramers

B1: HD5-TE: Linear form of human α-defensin 5 (iodoacetamide-capped) (peptide, UniProt Q01523 20-94, looked up)
Defensin alpha 5: ESLQERADEATTQKQSGEDNQDLAISFAGNGLSALRTSGSQARATCYCRTGRCATRESLSGVCEISGRLYRLCCR
modifications: Defensin-5 cysteines carbamidomethylated
Q: For B1, which “log reduction of CFU/mL” value (E. coli ATCC 25922 [1]; 16 μM peptide) is on record?
A: The value was 2 fold log reduction of CFU/mL.

B2: R-HD5[R9K]: rhodamine-HD5 conjugate, fluorophore positioned at R9K mutation site (conjugate, UniProt Q01523 20-94, looked up, variant R9K)
Defensin alpha 5: ESLQERADEATTQKQSGEDNQDLAISFAGNGLSALRTSGSQARATCYCRTGKCATRESLSGVCEISGRLYRLCCR
modifications: Defensin-5 rhodamine label at K9
Q: With B2 as the molecule, how does the “antimicrobial activity against E. coli (in words)” value (E. coli ATCC 25922 [1]; AMA assay) read?
A: The value was “active against E. coli”.
